Laboratory results reported in ChEMBL document CHEMBL1926577, “Novel 1,3,4-heterodiazole analogues: synthesis and in-vitro antitumor activity” (2012).

What was measured:
Assay type in all cases: functional
[1] = Growth inhibition of human CNS cancer cells after 48 hrs by coulter counter method; settings: Cancer cell lines
Outline: (§1)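 NCI 60-line panel cells. Compound is dissolved in DMSO and diluted in phosphate-buffered saline, with final DMSO below 1%. It is added in duplicate wells to cultures at 6 × 10⁴ cells/ml and held at 37 °C, 5% CO₂, humidified, for 48 h. Cells are diluted 10-fold in saline, counted by Coulter counter and dilution-corrected. Vehicle controls contain PBS plus DMSO.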

[2] = Growth inhibition of human colon cancer cells after 48 hrs by coulter counter method; settings: Cancer cell lines; outline: as §1
[3] = Growth inhibition of human ovarian cancer cells after 48 hrs by coulter counter method; settings: Cancer cell lines; outline: as §1
[4] = Growth inhibition of human leukemia cells after 48 hrs by coulter counter method; settings: Leukemia cell; outline: as §1
Melanoma cell = assay: Growth inhibition of human Melanoma cells after 48 hrs by coulter counter method; outline: as §1
[5] = Growth inhibition of human prostate cancer cells after 48 hrs by coulter counter method; settings: Cancer cell lines; outline: as §1
NSCLC = assay: Growth inhibition of human NSCLC cells after 48 hrs by coulter counter method; outline: as §1
[6] = Growth inhibition of human breast cancer cells after 48 hrs by coulter counter method; settings: Cancer cell lines; outline: as §1
[7] = Growth inhibition of human renal cancer cells after 48 hrs by coulter counter method; settings: Cancer cell lines; outline: as §1
[8] = read-out: LC50 (the source's name)

O=c1[nH]cc(F)c(=O)[nH]1 [FLUOROURACIL]
TGI [1]: > 100 µM | CC50 [1, 8]: > 100 µM | GI50 [2]: 8.4 µM | TGI [2]: > 100 µM | GI50 [3]: 61.4 µM | TGI [3]: > 100 µM | TGI [4]: > 100 µM | CC50 [4, 8]: > 100 µM | TGI (Melanoma cell): > 100 µM | GI50 [5]: 22.7 µM | TGI [5]: > 100 µM | GI50 (NSCLC): > 100 µM | TGI (NSCLC): > 100 µM | CC50 (NSCLC; [8]): > 100 µM | GI50 [6]: 76.4 µM | TGI [6]: > 100 µM | CC50 [6, 8]: > 100 µM | GI50 [7]: 45.6 µM | TGI [7]: > 100 µM | CC50 [7, 8]: > 100 µM
